Values after ≈ are worked out from the molar mass of the structure shown. Where a SMILES comes first, the peptide text is derived from it. The star is where a group is joined. X2 = CC(=O)N[C@@H]1[C@@H](O)[C@H](O)[C@@H](CO)O[C@@H]1*
Legend:
Klebsiella pneumoniae [1] = assay: Minimum inhibitory concentration (lowest peptide concentration) required to prevent visible bacterial growth after 18 hr of incubation at 37 C in Mueller-Hinton broth against Klebsiella pneumoniae 22; assay type: functional
Method in brief: (§1)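 Broth microdilution susceptibility test per NCCLS guidelines, in Mueller–Hinton broth with about 1.5–2.0 × 10^5 CFU/mL inoculum. Plates were incubated 18 h at 37 °C. MIC was taken as the lowest peptide concentration with no visible growth. Strains were ATCC strains or clinical isolates; E. coli O18:K1:H7 Bort is an encapsulated isolate from neonatal spinal fluid, and the S. aureus isolate is MRSA.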

Salmonella enteritidis [2] = assay: Minimum inhibitory concentration (lowest peptide concentration) required to prevent visible bacterial growth after 18 hr of incubation at 37 C in Mueller-Hinton broth against Salmonella enteritidis D5; conditions: Salmonella enterica
Klebsiella pneumoniae [3] = assay: Minimum inhibitory concentration (lowest peptide concentration) required to prevent visible bacterial growth after 18 hr of incubation at 37 C in Mueller-Hinton broth against Klebsiella pneumoniae 79; assay type: functional; method in brief: as §1
[4] = test system: Staphylococcus epidermidis; assay: Minimum inhibitory concentration (lowest peptide concentration) required to prevent visible bacterial growth after 18 hr of incubation at 37 C in Mueller-Hinton broth against Staphylococcus epidermidis 4; assay type: functional; method in brief: as §1
Acinetobacter baumannii = assay: Minimum inhibitory concentration (lowest peptide concentration) required to prevent visible bacterial growth after 18 hr of incubation at 37 C in Mueller-Hinton broth against Acinetobacter baumannii 118A; assay type: functional; method in brief: as §1
Escherichia coli [5] = assay: Minimum inhibitory concentration (lowest peptide concentration) required to prevent visible bacterial growth after 18 hr of incubation at 37 C in Mueller-Hinton broth against Escherichia coli D22; assay type: functional; method in brief: as §1
Escherichia coli [6] = assay: Minimum inhibitory concentration (lowest peptide concentration) required to prevent visible bacterial growth after 18 hr of incubation at 37 C in Mueller-Hinton broth against Escherichia coli ML-35; assay type: functional; method in brief: as §1
Salmonella typhimurium = assay: Minimum inhibitory concentration (lowest peptide concentration) required to prevent visible bacterial growth after 18 hr of incubation at 37 C in Mueller-Hinton broth against Salmonella Typhimurium ATCC 14028; assay type: functional, Salmonella enterica subsp. enterica serovar Typhimurium; conditions: Salmonella enterica; method in brief: as §1
Salmonella enteritidis [7] = assay: Minimum inhibitory concentration (lowest peptide concentration) required to prevent visible bacterial growth after 18 h of incubation at 37 C in Mueller-Hinton broth against […]; assay type: functional, Salmonella enterica subsp. enterica serovar Enteritidis; conditions: Salmonella enterica; method in brief: as §1
Escherichia coli [8] = assay: Minimum inhibitory concentration (lowest peptide concentration) required to prevent visible bacterial growth after 18 hr of incubation at 37 C in Mueller-Hinton broth against Escherichia coli ATCC 25922; assay type: functional; conditions: ATCC 25922, 18 h; method in brief: as §1
Escherichia coli [9] = assay: Minimum inhibitory concentration (lowest peptide concentration) required to prevent visible bacterial growth after 18 hr of incubation at 37 C in Mueller-Hinton broth against Escherichia coli D21; assay type: functional; method in brief: as §1
Pseudomonas aeruginosa = assay: Minimum inhibitory concentration (lowest peptide concentration) required to prevent visible bacterial growth after 18 hr of incubation at 37 C in Mueller-Hinton broth against Pseudomonas aeruginosa ATCC 27853; assay type: functional; conditions: ATCC 27853, 18 h; method in brief: as §1
Staphylococcus aureus = assay: Minimum inhibitory concentration (lowest peptide concentration) required to prevent visible bacterial growth after 18 hr of incubation at 37 C in Mueller-Hinton broth against Staphylococcus aureus G; assay type: functional; method in brief: as §1
Escherichia coli [10] = assay: Minimum inhibitory concentration (lowest peptide concentration) required to prevent visible bacterial growth after 18 hr of incubation at 37 C in Mueller-Hinton broth against Escherichia coli O18:K1:H7; assay type: functional; method in brief: as §1

Compound | MIC (Klebsiella pneumoniae [1]) [µM] | MIC (Salmonella enteritidis [2]) [µM] | MIC (Klebsiella pneumoniae [3]) [µM] | MIC [4] [µM] | MIC (Acinetobacter baumannii) [µM] | MIC (Escherichia coli [5]) [µM] | MIC (Escherichia coli [6]) [µM] | MIC (Salmonella typhimurium) [µM] | MIC (Salmonella enteritidis [7]) [µM] | MIC (Escherichia coli [8]) [µM] | MIC (Escherichia coli [9]) [µM] | MIC (Pseudomonas aeruginosa) [µM] | MIC (Staphylococcus aureus) [µM] | MIC (Escherichia coli [10]) [µM]
CC[C@H](C)[C@@H]1NC(=O)[C@H](Cc2ccc(O)cc2)NC(=O)[C@H](C(C)C)NC(=O)[C@@H]2CCCN2C(=O)[C@H](CCCN=C(N)N)NC(=O)[C@H](CC(N)=O)NC(=O)[C@H](CC(N)=O)NC(=O)CNC(=O)[C@H](CC(C)C)NC(=O)[C@H](CCCN=C(N)N)NC(=O)[C@@H]2CCCN2C(=O)[C@H](Cc2c[nH]cn2)NC(=O)[C@@H]2CCCN2C(=O)[C@@H]2CCCN2C(=O)[C@H](CCCN=C(N)N)NC(=O)[C@@H]2CCCN2C(=O)[C@H](CCC(N)=O)NC(=O)[C@@H]2CCCN2C1=O (HELM PEPTIDE1{G.N.N.R.P.V.Y.I.P.Q.P.R.P.P.H.P.R.L}$PEPTIDE1,PEPTIDE1,1:R1-18:R2$$$V2.0) | > 64 | > 64 | > 64 | > 64 | > 128 | 64 (≈ 134 µg/mL) | 64 (≈ 134 µg/mL) | > 64 | > 64 | > 64 | > 64 | > 128 | > 64 | 32 (≈ 66.9 µg/mL)
CC[C@H](C)[C@H](NC(=O)[C@H](Cc1ccc(O)cc1)NC(=O)[C@@H](NC(=O)[C@@H]1CCCN1C(=O)[C@H](CCCNC(=N)N)NC(=O)[C@H](CC(N)=O)NC(=O)[C@H](CC(N)=O)NC(=O)CN)C(C)C)C(=O)N1CCC[C@H]1C(=O)N[C@@H](CCC(N)=O)C(=O)N1CCC[C@H]1C(=O)N[C@@H](CCCNC(=N)N)C(=O)N1CCC[C@H]1C(=O)N1CCC[C@H]1C(=O)N[C@@H](Cc1cnc[nH]1)C(=O)N1CCC[C@H]1C(=O)N[C@@H](CCCNC(=N)N)C(=O)N[C@@H](CC(C)C)C(=O)O [APIDAECIN] | 32 (≈ 67.5 µg/mL) | 4 (≈ 8.43 µg/mL) | 32 (≈ 67.5 µg/mL) | > 64 | > 128 | 4 (≈ 8.43 µg/mL) | 4 (≈ 8.43 µg/mL) | 8 (≈ 16.9 µg/mL) | 4 (≈ 8.43 µg/mL) | 4 (≈ 8.43 µg/mL) | > 64 | > 128 | > 64 | 4 (≈ 8.43 µg/mL)

The next lines start with the values.

MIC (Klebsiella pneumoniae [1]) [µM] | MIC (Salmonella enteritidis [2]) [µM] | MIC (Klebsiella pneumoniae [3]) [µM] | MIC [4] [µM] | MIC (Acinetobacter baumannii) [µM] | MIC (Escherichia coli [5]) [µM] | MIC (Escherichia coli [6]) [µM] | MIC (Salmonella typhimurium) [µM] | MIC (Salmonella enteritidis [7]) [µM] | MIC (Escherichia coli [8]) [µM] | MIC (Escherichia coli [9]) [µM] | MIC (Pseudomonas aeruginosa) [µM] | MIC (Staphylococcus aureus) [µM] | MIC (Escherichia coli [10]) [µM] | Compound
4 (≈ 9.61 µg/mL) | 1 (≈ 2.4 µg/mL) | 8 (≈ 19.2 µg/mL) | > 64 | > 128 | 1 (≈ 2.4 µg/mL) | 1 (≈ 2.4 µg/mL) | 2 (≈ 4.8 µg/mL) | 2 (≈ 4.8 µg/mL) | 1 (≈ 2.4 µg/mL) | 8 (≈ 19.2 µg/mL) | > 128 | > 64 | 1 (≈ 2.4 µg/mL) | CC[C@H](C)[C@H](NC(=O)[C@@H]1CCCN1C(=O)[C@H](CCCN=C(N)N)NC(=O)[C@@H]1CCCN1C(=O)[C@H](Cc1c[nH]cn1)NC(=O)[C@H](CO)NC(=O)[C@@H](NC(=O)[C@@H]1CCCN1C(=O)[C@H](CCCN=C(N)N)NC(=O)[C@@H]1CCCN1C(=O)[C@H](CO)NC(=O)[C@H](Cc1ccc(O)cc1)NC(=O)[C@@H]1CCCN1C(=O)[C@H](CCCN=C(N)N)NC(=O)[C@@H]1CCCN1C(=O)[C@H](CCCCN)NC(=O)CN)[C@@H](C)O[C@H]1O[C@H](CO)[C@@H](O)[C@H](O)[C@H]1NC(C)=O)C(=O)N[C@@H](CCCN=C(N)N)C(=O)N[C@H](C(=O)O)C(C)C (H-GKPRPYSPRPT(X2)SHPRPIRV-OH)
> 64 | > 64 | > 64 | > 64 | > 64 | > 64 | > 64 | > 64 | > 64 | > 64 | > 64 | > 64 | > 64 | > 64 | CC[C@H](C)[C@@H]1NC(=O)[C@@H]2CCCN2C(=O)[C@H](CCCNC(=N)N)NC(=O)[C@@H]2CCCN2C(=O)[C@H](Cc2cnc[nH]2)NC(=O)[C@H](CO)NC(=O)[C@H]([C@@H](C)O)NC(=O)[C@@H]2CCCN2C(=O)[C@H](CCCNC(=N)N)NC(=O)[C@@H]2CCCN2C(=O)[C@H](CO)NC(=O)[C@H](Cc2ccc(O)cc2)NC(=O)[C@@H]2CCCN2C(=O)[C@H](CCCNC(=N)N)NC(=O)[C@@H]2CCCN2C(=O)[C@H](CCCCN)NC(=O)CNC(=O)[C@H](C(C)C)NC(=O)[C@H](CCCNC(=N)N)NC(=O)[C@H]([C@@H](C)CC)NC(=O)[C@@H]2CCCN2C(=O)[C@H](CCCNC(=N)N)NC(=O)[C@@H]2CCCN2C(=O)[C@H](Cc2cnc[nH]2)NC(=O)[C@H](CO)NC(=O)[C@H]([C@@H](C)O)NC(=O)[C@@H]2CCCN2C(=O)[C@H](CCCNC(=N)N)NC(=O)[C@@H]2CCCN2C(=O)[C@H](CO)NC(=O)[C@H](Cc2ccc(O)cc2)NC(=O)[C@@H]2CCCN2C(=O)[C@H](CCCNC(=N)N)NC(=O)[C@@H]2CCCN2C(=O)[C@H](CCCCN)NC(=O)CNC(=O)[C@H](C(C)C)NC(=O)[C@H](CCCNC(=N)N)NC1=O (HELM PEPTIDE1{G.K.P.R.P.Y.S.P.R.P.T.S.H.P.R.P.I.R.V.G.K.P.R.P.Y.S.P.R.P.T.S.H.P.R.P.I.R.V}$PEPTIDE1,PEPTIDE1,1:R1-38:R2$$$V2.0)
> 128 | > 128 | > 128 | > 64 | > 128 | > 64 | > 128 | > 128 | > 128 | > 128 | > 64 | > 128 | > 64 | > 128 | H-GNNRPVYIPQPRPTPHPRL-OH

Reference: ChEMBL document CHEMBL1135826, “Antimicrobial peptides: synthesis and antibacterial activity of linear and cyclic drosocin and apidaecin 1b analogues” (2002)
